Assay results published in ChEMBL document CHEMBL3739264, “Synthesis and bio-evaluation of novel quinolino-stilbene derivatives as potential anticancer agents” (Bioorg Med Chem, 2015).
Calls of active or inactive are those of the source. The calls are words filed in the database; no cut-off is given here.

Columns and labels:
HeLa [1] = test: Cell cycle arrest in human HeLa cells assessed as accumulation at G0-G1 phase at 6 uM after 24 hrs by flow cytometry analysis relative to control; type: functional
Outline: (§1)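 About 1 × 10^6 cells per plate seeded overnight, then treated with compound and harvested at set times. Cells fixed in 75% ethanol at -20°C for 12-24 h and stained 1 h with 100 µg/ml PI, 100 µg/ml RNase A and 0.3% NP-40 in PBS. DNA content measured by flow cytometry; phase fractions compared with sham-treated cells.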

HeLa [2] = test: Cell cycle arrest in human HeLa cells assessed as accumulation at S phase at 6 uM after 24 hrs by flow cytometry analysis relative to control; type: functional; outline: as §1
HeLa [3] = test: Cell cycle arrest in human HeLa cells assessed as accumulation at S phase at 6 uM after 48 hrs by flow cytometry analysis relative to control; type: functional; outline: as §1
HeLa [4] = test: Cell cycle arrest in human HeLa cells assessed as accumulation at G2/M phase at 6 uM after 48 hrs by flow cytometry analysis relative to control; type: functional; outline: as §1
HeLa [5] = test: Cell cycle arrest in human HeLa cells assessed as accumulation at G2/M phase at 6 uM after 72 hrs by flow cytometry analysis relative to control; type: functional; outline: as §1
MDA-MB-231 [6] = test: Cell cycle arrest in human MDA-MB-231 cells assessed as accumulation at G0-G1 phase at 6 uM after 12 hrs by flow cytometry analysis relative to control; type: functional; outline: as §1
MDA-MB-231 [7] = test: Cell cycle arrest in human MDA-MB-231 cells assessed as accumulation at S phase at 6 uM after 12 hrs by flow cytometry analysis relative to control; type: functional; outline: as §1
MDA-MB-231 [8] = test: Cell cycle arrest in human MDA-MB-231 cells assessed as accumulation at S phase at 6 uM after 24 hrs by flow cytometry analysis relative to control; type: functional; outline: as §1
MDA-MB-231 [9] = test: Cell cycle arrest in human MDA-MB-231 cells assessed as accumulation at G2/M phase at 6 uM after 24 hrs by flow cytometry analysis relative to control; type: functional; outline: as §1
MDA-MB-231 [10] = test: Cell cycle arrest in human MDA-MB-231 cells assessed as accumulation at G0-G1 phase at 6 uM after 48 hrs by flow cytometry analysis relative to control; type: functional; outline: as §1
MDA-MB-231 [11] = test: Cell cycle arrest in human MDA-MB-231 cells assessed as accumulation at sub-G1 phase at 6 uM after 72 hrs by flow cytometry analysis relative to control; type: functional
Outline: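 Cells seeded overnight at about 1 × 10^6 per plate, treated next morning, and harvested at set times. Fixed in 75% ethanol at -20°C for 12-24 h, then stained 1 h in PBS with 0.3% NP-40, 100 µg/ml RNase A and 100 µg/ml propidium iodide. Phase distribution read from DNA content by flow cytometry against sham-treated cells.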

MDA-MB-231 [12] = test: Cell cycle arrest in human MDA-MB-231 cells assessed as accumulation at G0-G1 phase at 6 uM after 72 hrs by flow cytometry analysis relative to control; type: functional; outline: as §1
MDA-MB-231 [13] = test: Cell cycle arrest in human MDA-MB-231 cells assessed as accumulation at S phase at 6 uM after 72 hrs by flow cytometry analysis relative to control; type: functional; outline: as §1
MDA-MB-231 [14] = test: Cell cycle arrest in human MDA-MB-231 cells assessed as accumulation at G2/M phase at 6 uM after 72 hrs by flow cytometry analysis relative to control; type: functional; outline: as §1
[15] = Cell cycle arrest in human MCF10A cells assessed as accumulation at sub-G1 phase at 6 uM after 12 hrs by flow cytometry analysis relative to control; type: functional, cell-based; conditions: MCF-10A; outline: as §1
[16] = Cell cycle arrest in human MCF10A cells assessed as accumulation at G0-G1 phase at 6 uM after 12 hrs by flow cytometry analysis relative to control; type: functional, cell-based; conditions: MCF-10A; outline: as §1
[17] = Cell cycle arrest in human MCF10A cells assessed as accumulation at S phase at 6 uM after 12 hrs by flow cytometry analysis relative to control; type: functional, cell-based; conditions: MCF-10A; outline: as §1
[18] = Cell cycle arrest in human MCF10A cells assessed as accumulation at G0-G1 phase at 6 uM after 24 hrs by flow cytometry analysis relative to control; type: functional, cell-based; conditions: MCF-10A; outline: as §1
[19] = Cell cycle arrest in human MCF10A cells assessed as accumulation at S phase at 6 uM after 24 hrs by flow cytometry analysis relative to control; type: functional, cell-based; conditions: MCF-10A; outline: as §1
[20] = Cell cycle arrest in human MCF10A cells assessed as accumulation at G2/M phase at 6 uM after 24 hrs by flow cytometry analysis relative to control; type: functional, cell-based; conditions: MCF-10A; outline: as §1
[21] = Cell cycle arrest in human MCF10A cells assessed as accumulation at G2/M phase at 6 uM after 48 hrs by flow cytometry analysis relative to control; type: functional, cell-based; conditions: MCF-10A; outline: as §1
[22] = Cell cycle arrest in human MCF10A cells assessed as accumulation at S phase at 6 uM after 72 hrs by flow cytometry analysis relative to control; type: functional, cell-based; conditions: MCF-10A; outline: as §1
[23] = Cell cycle arrest in human MCF10A cells assessed as accumulation at G2/M phase at 6 uM after 72 hrs by flow cytometry analysis relative to control; type: functional, cell-based; conditions: MCF-10A; outline: as §1
HeLa [24] = test: Increase of histone 3 phosphorylation at Ser10 level in human HeLa cells at 6 uM after 48 hrs by Western blot analysis; type: functional, cell-based
Outline: (§2)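 HeLa cells were sham-treated or given 6 µM and collected at set times. Lysed on ice in Tris pH 7.4/NaCl/EDTA/1% Triton X-100 with PMSF and protease inhibitors. 30-40 µg protein run on 8 or 10% gels, blotted to PVDF, probed overnight at 4°C and detected by ECL. Band levels normalized to GAPDH.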

HeLa [25] = test: Increase of cyclin-B level in human HeLa cells at 6 uM after 48 hrs by Western blot analysis; type: functional, cell-based; outline: as §2
HeLa [26] = test: Induction of mitosis arrest in human HeLa cells assessed as condensation of chromosome at 6 uM after 12 hrs using DAPI staining by immunofluorescence microscopic analysis; type: functional, cell-based
Outline: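 HeLa cells on coverslips treated 12 h, fixed in ice-cold methanol at -20°C. Stained with anti-α-tubulin and anti-lamin A (primary 1:200 overnight at 4°C, fluorescent secondary 1 h) and DAPI for DNA. Mitotic morphology scored by fluorescence microscopy.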

HeLa [27] = test: Antiproliferative activity against human HeLa cells after 72 hrs by SRB assay; type: functional, cell-based
Outline: (§3)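 Cells seeded at 4,000-5,000/well for 16 h, then exposed 72 h to serial dilutions of compound in DMSO; sham DMSO as 100% and TCA-treated wells as 0%. Fixed in 10% TCA at 4°C for 1 h, stained with 0.4% SRB for 30 min, dye solubilised in 10 mmol Tris pH 10.5, read at 540 nm. IC50 from sigmoidal dose-response curves; two biological replicates, four technical each.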

MDA-MB-468 = test: Antiproliferative activity against human MDA-MB-468 cells after 72 hrs by SRB assay; type: functional, cell-based; conditions: MDA-MB-468, 72 h; outline: as §3
[28] = Antiproliferative activity against human 184B5 cells after 72 hrs by SRB assay; type: cell-based; conditions: 184B5, 72 h; outline: as §3
HeLa [29] = test: Cell cycle arrest in human HeLa cells assessed as accumulation at sub-G1 phase at 6 uM after 12 hrs by flow cytometry analysis relative to control; type: functional; outline: as §1
HeLa [30] = test: Cell cycle arrest in human HeLa cells assessed as accumulation at G0-G1 phase at 6 uM after 12 hrs by flow cytometry analysis relative to control; type: functional; outline: as §1
HeLa [31] = test: Cell cycle arrest in human HeLa cells assessed as accumulation at G2/M phase at 6 uM after 12 hrs by flow cytometry analysis relative to control; type: functional; outline: as §1

FC(F)(F)c1cccc(/C=C\c2cc3ccccc3nc2Cl)c1
Activity (HeLa [1]): 16.2%
Activity (HeLa [2]): 8.1%
Activity (HeLa [3]): 12.9%
Activity (HeLa [4]): 23.9%
Activity (HeLa [5]): 12.1%
Activity (MDA-MB-231 [6]): 22.2%
Activity (MDA-MB-231 [7]): 18.2%
Activity (MDA-MB-231 [8]): 10.8%
Activity (MDA-MB-231 [9]): 38.3%
Activity (MDA-MB-231 [10]): 36.3%
Activity (MDA-MB-231 [11]): 31.3%
Activity (MDA-MB-231 [12]): 34.6%
Activity (MDA-MB-231 [13]): 14.2%
Activity (MDA-MB-231 [14]): 14.4%
Activity [15]: 3.4%
Activity [16]: 31.3%
Activity [17]: 52.9%
Activity [18]: 49.2%
Activity [19]: 34.3%
Activity [20]: 8.3%
Activity [21]: 6.2%
Activity [22]: 12.1%
Activity [23]: 4.9%
Activity (HeLa [24]): Active
Activity (HeLa [25]): Active
Activity (HeLa [26]): Active
IC50 (HeLa [27]): 2.85 µM
IC50 (MDA-MB-468): 3.7 µM
IC50 [28]: 6.15 µM
Activity (HeLa [29]): 3.6%
Activity (HeLa [30]): 8%
Activity (HeLa [31]): 78.9%
